Columns and labels:
[1] = target: T1, Adenosine receptor A2b (Homo sapiens) (UniProt P29275); test: Displacement of [3H][…] from human adenosine A2B receptor expressed in CHO cells at 10 uM after 2 hrs by scintillation counting; type: cell-based
T1 sequence (whole entry): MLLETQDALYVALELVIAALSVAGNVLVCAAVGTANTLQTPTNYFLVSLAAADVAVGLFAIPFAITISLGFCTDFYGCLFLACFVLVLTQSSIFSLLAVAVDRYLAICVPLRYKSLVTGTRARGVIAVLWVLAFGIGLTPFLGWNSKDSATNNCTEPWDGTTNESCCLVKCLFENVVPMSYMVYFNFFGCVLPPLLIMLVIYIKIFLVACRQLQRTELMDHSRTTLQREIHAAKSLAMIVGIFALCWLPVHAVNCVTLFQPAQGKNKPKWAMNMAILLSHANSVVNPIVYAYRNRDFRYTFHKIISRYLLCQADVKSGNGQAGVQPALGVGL
Procedure, shortened: (§1)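 Stably transfected CHO membranes (15 μg protein) with 1.0 nM [3H]PSB603 final in 50 mM Tris·HCl pH 7.4, 1 U/mL ADA, 0.1% CHAPS, 2 h at 25 °C. Nonspecific binding with 100 μM NECA. GF/C filtration; washes in ice-cold Tris·HCl pH 7.4 plus 0.1% BSA. Ki by nonlinear regression using radioligand Ki of 0.41 nM.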

[2] = target: T2, Adenosine receptor A3 (Homo sapiens) (UniProt P0DMS8); test: Displacement of [3H]PSB11 from human adenosine A3 receptor expressed in HEK 293 cells at 10 uM after 1 hr by scintillation counting; type: cell-based; details: HEK293
T2 sequence (whole entry): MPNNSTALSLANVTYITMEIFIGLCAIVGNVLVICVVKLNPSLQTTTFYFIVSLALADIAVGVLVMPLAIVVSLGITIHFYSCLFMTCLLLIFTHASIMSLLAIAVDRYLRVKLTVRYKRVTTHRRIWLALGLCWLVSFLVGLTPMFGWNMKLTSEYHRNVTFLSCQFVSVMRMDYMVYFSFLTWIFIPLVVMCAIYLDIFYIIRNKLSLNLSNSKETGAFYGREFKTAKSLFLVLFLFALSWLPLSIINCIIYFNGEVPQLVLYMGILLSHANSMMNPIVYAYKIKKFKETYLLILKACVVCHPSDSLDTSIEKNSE

Adenosine receptor A1 = target: T3, Adenosine receptor A1 (Homo sapiens, UniProt P30542); test: Displacement of [3H]DPCPX from human adenosine A1 receptor expressed in CHO cells after 1 hr by scintillation counting; type: cell-based
T3 sequence (P30542 whole entry): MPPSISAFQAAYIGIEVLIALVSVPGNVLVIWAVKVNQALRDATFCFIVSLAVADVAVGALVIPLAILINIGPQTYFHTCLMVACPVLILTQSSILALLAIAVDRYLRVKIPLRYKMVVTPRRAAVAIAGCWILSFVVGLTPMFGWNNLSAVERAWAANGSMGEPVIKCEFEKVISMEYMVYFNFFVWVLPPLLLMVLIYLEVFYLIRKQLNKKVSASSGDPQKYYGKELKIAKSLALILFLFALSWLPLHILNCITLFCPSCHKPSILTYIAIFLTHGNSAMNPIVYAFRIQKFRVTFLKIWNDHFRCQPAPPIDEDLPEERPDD

Adenosine receptor A2a [3] = target: T4, Adenosine receptor A2a (Homo sapiens, UniProt P29274); test: Displacement of [3H]ZM241385 from human adenosine A2A receptor expressed in HEK 293 cells at 10 uM after 2 hrs by scintillation counting; type: cell-based; details: HEK293
T4 sequence (P29274 whole entry): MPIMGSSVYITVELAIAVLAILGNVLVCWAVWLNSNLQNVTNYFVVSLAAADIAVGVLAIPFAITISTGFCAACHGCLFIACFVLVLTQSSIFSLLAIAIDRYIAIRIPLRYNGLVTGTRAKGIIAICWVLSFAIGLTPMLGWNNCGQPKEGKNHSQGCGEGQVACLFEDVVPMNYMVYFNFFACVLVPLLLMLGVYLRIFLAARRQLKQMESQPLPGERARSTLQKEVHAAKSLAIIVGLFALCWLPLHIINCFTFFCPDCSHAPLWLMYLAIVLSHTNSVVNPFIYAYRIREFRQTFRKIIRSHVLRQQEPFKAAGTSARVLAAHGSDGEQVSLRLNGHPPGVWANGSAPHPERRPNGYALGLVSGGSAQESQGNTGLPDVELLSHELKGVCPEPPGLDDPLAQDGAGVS

Adenosine receptor A2a [4] = target: T4, Adenosine receptor A2a; test: Displacement of [3H]ZM241385 from human adenosine A2A receptor expressed in HEK 293 cells after 2 hrs by scintillation counting; type: cell-based, HEK293
Adenosine receptor A3 = target: T5, Adenosine receptor A3 (Homo sapiens, UniProt P0DMS8); test: Displacement of [3H]PSB11 from human adenosine A3 receptor expressed in HEK 293 cells after 1 hr by scintillation counting; type: cell-based, HEK293
T5 sequence (P0DMS8 whole entry): T2 sequence (whole entry)

Adenosine receptor A2b = target: T6, Adenosine receptor A2b (Homo sapiens, UniProt P29275); test: Displacement of [3H][…] from human adenosine A2B receptor expressed in CHO cells after 2 hrs by scintillation counting; type: cell-based; procedure, shortened: as §1
T6 sequence (P29275 whole entry): T1 sequence (whole entry)

[5] = target: T7, Adenosine receptor A1 (Homo sapiens) (UniProt P30542); test: Displacement of [3H]DPCPX from human adenosine A1 receptor expressed in CHO cells at 10 uM after 1 hr by scintillation counting; type: cell-based
T7 sequence (whole entry): T3 sequence (P30542 whole entry)

Compound	inhibition [1]	inhibition [2]	Ki (Adenosine receptor A1)	inhibition (Adenosine receptor A2a [3])	Ki (Adenosine receptor A2a [4])	Ki (Adenosine receptor A3)	Ki (Adenosine receptor A2b)	inhibition [5]
C=CCn1c(=O)[nH]c2nc3cc(NC(C)=O)ccc3nc2c1=O	14%	-3%	3200 nM	42%				
N#Cc1cnc(N)nc1-c1ccccc1		13%	900 nM		300 nM			
COc1nc(N)c(C#N)c(-c2ccc3c(c2)OCO3)c1C#N	32%	21%	510 nM		31000 nM			
Nc1nc(-c2ccccc2)nc(-c2ccccc2O)n1			7.2 nM		43 nM	440 nM	220 nM	
O=C(Cc1ccccc1)Nc1nn2c(-c3ccco3)nnc2s1	-8%	3%			5100 nM			44%
COCc1cc(C)nc2sc(-c3nc(N)nc(N(C)C)n3)c(N)c12	-5%	33%			1600 nM			35%

Source: ChEMBL document CHEMBL2163229, “Identifying novel adenosine receptor ligands by simultaneous proteochemometric modeling of rat and human bioactivity data” (J Med Chem, 2012)
